Source: PubChem
Rows were chosen to be rich in hits. Some 12% of all compounds tested hit in one or more screens of this group.
L major viab – Leishmania major promastigote growth inhibition, primary screen; inhibition, % at 10 µM; AID 1063, 2008; hit rate 9% among 200,000; Leishmania major promastigotes, resazurin fluorescence viability;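 note: promastigotes grown with compound for 44 hours at 28 °C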
Arbovirus inh – antivirals against arbovirus infection, primary screen, cell-based, full library, 10K replicate subset; arbovirus infection cell-based antiviral screen; inhibition, % at 10 µM; hit rate 0.37% among 200,000; AID 1251, 2008; in the data active = inhibition above about 30%
Rad51 HR inh – human RAD51 strand exchange inhibitors, primary screen, biochemical, fluorescence; hit rate 0.085% among 200,000; DNA repair protein RAD51 homolog 1 (Homo sapiens), Q06609; AID 1385, 2008; inhibition, % at 10 µM; hRad51 DNA strand exchange, fluorescence dequenching;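 active = inhibition above 40% at the single screening dose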
Target sequence (Q06609 whole entry, looked up): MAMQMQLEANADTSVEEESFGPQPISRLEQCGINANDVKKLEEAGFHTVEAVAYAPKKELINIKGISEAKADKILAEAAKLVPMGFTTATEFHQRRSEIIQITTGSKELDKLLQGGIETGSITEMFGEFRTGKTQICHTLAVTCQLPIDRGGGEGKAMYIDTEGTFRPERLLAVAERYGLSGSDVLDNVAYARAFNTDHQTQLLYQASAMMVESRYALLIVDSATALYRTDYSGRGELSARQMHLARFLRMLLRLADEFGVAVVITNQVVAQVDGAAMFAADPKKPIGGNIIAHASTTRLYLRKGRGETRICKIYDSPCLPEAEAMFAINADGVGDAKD
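Test system: preformed human Rad51 ssDNA filaments; also added: Donor/quencher-labelled 47-bp dsDNA substrate; doses: 10 µM final, single point; times: 37 °C 15-min filament assembly, 30-min compound preincubation, 15-min exchange; detection: FRET fluorescence dequenching, excitation 485 nm, emission 520 nm; read-out basis: Fluorescence-based percent inhibition, control- and blank-normalised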
CHOP inhibitor – inhibitors of CHOP promoter induction, primary screen, cell-based, unfolded protein response, luciferase reporter | hit rate 3.8% among 220,000 | inhibition, % at 10 µM | CHO-K1 CHOP-promoter luciferase, tunicamycin-induced, 15-18 h;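 active = compounds that reduced the stress-induced luciferase reporter signal by more than about 70% of percent inhibition, limit read from the data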
Wee1 stabilizer – Wee1 degradation inhibitors, primary screen, cell-based, HeLa, Wee1K328M-luciferase, luminescence; HeLa Luc-Wee1K328M stability; 100% = proteasome inhibitor MG132 effect; reporter increase, % at 5 µM; hit rate 1.2% among 220,000; AID 1321, 2008;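 active = activation above the mean of all tested compounds plus 3 SD, set per screening run, cut at about 8.8% in these data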;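 note: cells exposed to compound for 20 h before luminescence read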
PKD1 inh – inhibitors of human PKD1 kinase, biochemical, fluorescence polarization. Serine/threonine-protein kinase D1 (Homo sapiens), Q15139. PKD1 kinase fluorescence polarization assay. inhibition, % (no concentration beside the values). hit rate 0.056% among 200,000. AID 797, 2007
Numbers stand for hits; 0 = inactive; - = no result shown. Cut-off read from the data, not from the text of the source, unless noted: active = inhibition above about 50%; inactive = the rest.

SMILES | L major viab | Arbovirus inh | Rad51 HR inh | CHOP inhibitor | Wee1 stabilizer | PKD1 inh
Cc1ccc(Nc2nc(N)nc(CN3CCN(Cc4ccc5c(c4)OCO5)CC3)n2)cc1Cl | 70.1 | 0 | 0 | 0 | 0 | 0
COc1ccc(-c2cc(C(F)(F)F)nc(NCc3ccco3)n2)cc1OC | 0 | 0 | 0 | 75 | 0 | 0
Cc1ccc(N=Nc2c(C)[nH]n(C(N)=S)c2=O)cc1 | 0 | 0 | 0 | 0 | 0 | 0
CCCCNC(=S)NNC(=O)C12CC3CC(CC(C3)C1)C2 | 0 | 0 | 105.7 | 0 | 0 | 0
CSc1nsc(SCC(=O)Nc2nc3ccccc3s2)n1 | 62.6 | 0 | 0 | 0 | 0 | 0
COc1ccc(Oc2nccc(-c3ccc(F)cc3)c2C#N)cc1 | 0 | 0 | 0 | 0 | 12 | 0
Cc1ccc(NC(=O)COC(=O)/C(=C/c2cccs2)c2cccs2)cc1S(=O)(=O)N(C)C | 0 | 0 | - | 0 | 0 | 0
CCn1c(-c2nn(-c3ccc(C)cc3)ccc2=O)n[nH]c1=S | 0 | 0 | 0 | 0 | 0 | 0
COc1cc(OC)cc(C(=O)N2CCN=C2SCc2cccnc2)c1 | 0 | 0 | 0 | 0 | 0 | 0
COc1cccc(-c2nn(-c3ccccc3)cc2/C=C\C(=O)c2cccs2)c1 | 65 | 0 | 0 | 0 | 0 | 0
O=C(Nc1ccc2c(c1)OCO2)C1CCN(C(=O)c2ccc(Br)cc2)CC1 | 0 | 0 | 41 | 0 | 0 | 0
COc1ccc(Cn2cc3c(-c4ccc(F)cc4)nnc-3c3cc(OC)c(OC)cc32)cc1 | 0 | 0 | 0 | 0 | 0 | 0
Cc1cccc(NC(=O)CSc2nnc(Cn3nnc(-c4ccccc4)n3)n2-c2ccccc2)c1 | 0 | 0 | 0 | 78 | 0 | 0
CC(N)(Cc1ccc(O)c(O)c1)C(=O)O (configuration not stated) | - | - | - | 0 | - | -
CN(c1cccc(NC(=O)CSc2ccc(Cl)cc2)c1)S(C)(=O)=O | 74 | 0 | 0 | 0 | 0 | 0
CCOc1ccc(NC(=S)N(CCc2c(C)[nH]c3ccc(C)cc23)Cc2ccncc2)cc1 | 70 | 0 | - | 0 | 0 | 0
Clc1ccc(/C=N/Nc2ccccn2)cc1 | 0 | 0 | 0 | 0 | 0 | 0
Cc1cc(Cl)ccc1OCCCC(=O)N1CCCCC1 | 0 | 0 | 0 | 0 | 0 | 0
O=S(=O)(NCc1cn2ccccc2n1)c1ccccc1F | - | - | - | 0 | 0 | -
CCCc1nn(C)c2c(=O)[nH]c(-c3cc(S(=O)(=O)Nc4ccc(NC(C)=O)cc4)ccc3OCC)nc12 | - | - | - | 0 | 0 | -
CCOc1ccc(NC(=O)CN(C)CC(=O)Nc2ccc(F)c(F)c2F)cc1OCC | 0 | 0 | - | 0 | 0 | 0
CC(C)Sc1nc(N2CCOCC2)c2c3c(sc2n1)COC(C)(C)C3 | 0 | 0 | 0 | 82 | 0 | 0
COC(=O)c1ccccc1NC(=O)N1c2ccccc2Sc2ccccc21 | 90 | 0 | 0 | 0 | 0 | 0
c1ccc2c(c1)nc(N1CCOCC1)c1ccccc12 | 0 | 0 | 0 | 0 | 0 | 0
CCOc1ccc2nc(SC3CC(=O)N(c4ccccc4)C3=O)sc2c1 (configuration not stated) | 0 | 0 | 0 | 0 | 0 | 0
SMILES | L major viab | Arbovirus inh | Rad51 HR inh | CHOP inhibitor | Wee1 stabilizer | PKD1 inh
CCCCCC(=O)Nc1nc(C)c(-c2csc(Nc3cc(Cl)ccc3OC)n2)s1 | 62.0 | 0 | 0 | 0 | 0 | 0
CCCCCCC(=O)N=Nc1c(O)[nH]c2ccc([N+](=O)[O-])cc12 | 78.2 | 0 | 0 | 0 | 0 | 0
CNc1ccccc(C(=O)/C=C/c2ccccc2OC)c1=O | 0 | 0 | - | 88 | 0 | 0
CCOc1ccccc1-c1cc(C(=O)N/N=C/c2ccc(O)c(OC)c2)c2ccccc2n1 | 57.9 | 0 | 0 | 0 | 0 | 0
COCCCNC(=O)c1ccc2c(=O)n(Cc3ccc4c(c3)OCO4)c(=S)[nH]c2c1 | 0 | 0 | 0 | 0 | 0 | 0
CCCOc1ccc(/C=N/Nc2cccc([N+](=O)[O-])c2)c(O)c1 | 0 | 0 | 0 | 74 | 0 | 0
